Measured values taken from ChEMBL document CHEMBL1144839, “Cytotoxic bastadin 24 from the Australian sponge Ianthella quadrangulata” (J Nat Prod, 2008).
Converted amounts (≈) assume the structure as drawn.

Legend:
HUVEC = test: Antiangiogenic activity in HUVEC cells assessed as inhibition of hEGF-induced tubular formation at 1 ug/mL after 24 hrs relative to control; type: functional, Homo sapiens; design: scale not given: the % may be the effect or the level left
SF-268 = test: Cytotoxicity against human SF268 cells after 4 days by modified propidium iodide monolayer assay; type: functional, cell-based; details: SF-268, 96 h
Outline: (§1)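 Part of a 36-line human tumor cell panel. Proliferation inhibition was measured over a range of concentrations, and an IC50 was derived for each cell line from its concentration–response.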

[1] = Cytotoxicity against human 1121L cells after 4 days by modified propidium iodide monolayer assay; type: functional, cell-based; details: 96 h; outline: as §1
[2] = Cytotoxicity against human 526L cells after 4 days by modified propidium iodide monolayer assay; type: functional, cell-based; details: 96 h; outline: as §1
[3] = Cytotoxicity against human 629L cells after 4 days by modified propidium iodide monolayer assay; type: functional, cell-based; details: 96 h; outline: as §1
[4] = Cytotoxicity against human 289L cells after 4 days by modified propidium iodide monolayer assay; type: functional, cell-based; details: 96 h; outline: as §1
[5] = Cytotoxicity against human 394NL cells after 4 days by modified propidium iodide monolayer assay; type: functional, cell-based; details: 96 h; outline: as §1
[6] = Cytotoxicity against human 1657L cells after 4 days by modified propidium iodide monolayer assay; type: functional, cell-based; details: 96 h; outline: as §1
CWR22R = test: Cytotoxicity against human 22RV1 cells after 4 days by modified propidium iodide monolayer assay; type: functional, cell-based; details: 22Rv1, 96 h; outline: as §1
[7] = Cytotoxicity against human 1138L cells after 4 days by modified propidium iodide monolayer assay; type: functional, cell-based; details: 96 h; outline: as §1
LNCaP = test: Cytotoxicity against human LNCAP cells after 4 days by modified propidium iodide monolayer assay; type: functional, cell-based; details: 96 h; outline: as §1
[8] = Cytotoxicity against human 498NL cells after 4 days by modified propidium iodide monolayer assay; type: functional, cell-based; details: 96 h; outline: as §1
[9] = Cytotoxicity against human 251L cells after 4 days by modified propidium iodide monolayer assay; type: functional, cell-based; details: 96 h; outline: as §1
[10] = Cytotoxicity against human 1619L cells after 4 days by modified propidium iodide monolayer assay; type: functional, cell-based; details: 96 h; outline: as §1
[11] = Cytotoxicity against human 462NL cells after 4 days by modified propidium iodide monolayer assay; type: functional, cell-based; details: 96 h; outline: as §1
[12] = Cytotoxicity against human 1781L cells after 4 days by modified propidium iodide monolayer assay; type: functional, cell-based; details: 96 h; outline: as §1
NCI-H460 = test: Cytotoxicity against human H460 cells after 4 days by modified propidium iodide monolayer assay; type: functional, cell-based; details: NCI-H460, 96 h; outline: as §1
[13] = Cytotoxicity against human 1218L cells after 4 days by modified propidium iodide monolayer assay; type: functional, cell-based; details: 96 h; outline: as §1
[14] = Cytotoxicity against human 401NL cells after 4 days by modified propidium iodide monolayer assay; type: functional, cell-based; details: 96 h; outline: as §1
[15] = Cytotoxicity against human 529L cells after 4 days by modified propidium iodide monolayer assay; type: functional, cell-based; details: 96 h; outline: as §1
MCF7 = test: Cytotoxicity against human MCF7 cells after 4 days by modified propidium iodide monolayer assay; type: functional, cell-based; details: MCF7, 96 h; outline: as §1
OVCAR-3 = test: Cytotoxicity against human OVCAR-3 cells after 4 days by modified propidium iodide monolayer assay; type: functional, cell-based; details: OVCAR-3, 96 h; outline: as §1
[16] = Cytotoxicity against human 276L cells after 4 days by modified propidium iodide monolayer assay; type: functional, cell-based; details: 96 h; outline: as §1
[17] = Cytotoxicity against human 1752L cells after 4 days by modified propidium iodide monolayer assay; type: functional, cell-based; details: 96 h; outline: as §1
[18] = Cytotoxicity against human 899L cells after 4 days by modified propidium iodide monolayer assay; type: functional, cell-based; details: 96 h; outline: as §1
[19] = Cytotoxicity against human 944L cells after 4 days by modified propidium iodide monolayer assay; type: functional, cell-based; details: 96 h; outline: as §1
HCT-116 = test: Cytotoxicity against human HCT116 cells after 4 days by modified propidium iodide monolayer assay; type: functional, cell-based; details: HCT-116, 96 h; outline: as §1
[20] = Cytotoxicity against human 514L cells after 4 days by modified propidium iodide monolayer assay; type: functional, cell-based; details: 96 h; outline: as §1
HT-29 = test: Cytotoxicity against human HT29 cells after 4 days by modified propidium iodide monolayer assay; type: functional, cell-based; details: HT-29, 96 h; outline: as §1
PANC-1 = test: Cytotoxicity against human PANC1 cells after 4 days by modified propidium iodide monolayer assay; type: functional, cell-based; details: PANC-1, 96 h; outline: as §1
[21] = Cytotoxicity against human 393NL cells after 4 days by modified propidium iodide monolayer assay; type: functional, cell-based; details: 96 h; outline: as §1
[22] = Cytotoxicity against human 536L cells after 4 days by modified propidium iodide monolayer assay; type: functional, cell-based; details: 96 h; outline: as §1
DU-145 = test: Cytotoxicity against human DU145 cells after 4 days by modified propidium iodide monolayer assay; type: functional, cell-based; details: DU-145, 96 h; outline: as §1
[23] = Cytotoxicity against human PC3M cells after 4 days by modified propidium iodide monolayer assay; type: functional, cell-based; details: PC-3M, 96 h; outline: as §1
[24] = Cytotoxicity against human 520L cells after 4 days by modified propidium iodide monolayer assay; type: functional, cell-based; details: 96 h; outline: as §1
[25] = Cytotoxicity against human 486L cells after 4 days by modified propidium iodide monolayer assay; type: functional, cell-based; details: 96 h; outline: as §1
T-24 = test: Cytotoxicity against human T24 cells after 4 days by modified propidium iodide monolayer assay; type: functional, cell-based; details: T-24, 96 h; outline: as §1

O=C1NCCc2cc(Br)c(O)c(c2)Oc2c(Br)cc(cc2Br)[C@H](O)CNC(=O)/C(=N/O)Cc2cc(Br)c(O)c(c2)Oc2ccc(cc2Br)C/C1=N\O [BASTADIN 12]
Activity (HUVEC): 27.6%

O=C1NCCc2cc(Br)c(c(Br)c2)Oc2cc(cc(Br)c2O)CCNC(=O)/C(=N/O)C(O)c2cc(Br)c(c(Br)c2)Oc2cc(cc(Br)c2O)C/C1=N\O (centres undefined) [BASTADIN 24]
IC50 (SF-268): 0.38 µg/mL (≈ 0.341 µM)
IC70 (SF-268): 0.61 µg/mL (≈ 0.548 µM)
IC90 (SF-268): 0.96 µg/mL (≈ 0.862 µM)
IC50 [1]: 1.51 µg/mL (≈ 1.36 µM)
IC70 [1]: 3.43 µg/mL (≈ 3.08 µM)
IC90 [1]: 7.81 µg/mL (≈ 7.01 µM)
IC50 [2]: 1.22 µg/mL (≈ 1.1 µM)
IC70 [2]: 3.24 µg/mL (≈ 2.91 µM)
IC90 [2]: 8.63 µg/mL (≈ 7.75 µM)
IC50 [3]: 0.37 µg/mL (≈ 0.332 µM)
IC70 [3]: 0.63 µg/mL (≈ 0.566 µM)
IC90 [3]: 1.67 µg/mL (≈ 1.5 µM)
IC50 [4]: 2.68 µg/mL (≈ 2.41 µM)
IC70 [4]: 4.88 µg/mL (≈ 4.38 µM)
IC90 [4]: 8.87 µg/mL (≈ 7.96 µM)
IC50 [5]: 1.5 µg/mL (≈ 1.35 µM)
IC70 [5]: 3.36 µg/mL (≈ 3.02 µM)
IC90 [5]: 7.54 µg/mL (≈ 6.77 µM)
IC50 [6]: 2.18 µg/mL (≈ 1.96 µM)
IC70 [6]: 4.58 µg/mL (≈ 4.11 µM)
IC90 [6]: 9.64 µg/mL (≈ 8.65 µM)
IC50 (CWR22R): 0.46 µg/mL (≈ 0.413 µM)
IC70 (CWR22R): 0.96 µg/mL (≈ 0.862 µM)
IC90 (CWR22R): 5.75 µg/mL (≈ 5.16 µM)
IC50 [7]: 1.4 µg/mL (≈ 1.26 µM)
IC70 [7]: 3.3 µg/mL (≈ 2.96 µM)
IC90 [7]: 7.74 µg/mL (≈ 6.95 µM)
IC50 (LNCaP): 2.47 µg/mL (≈ 2.22 µM)
IC70 (LNCaP): 4.59 µg/mL (≈ 4.12 µM)
IC90 (LNCaP): 8.56 µg/mL (≈ 7.68 µM)
IC50 [8]: 2.64 µg/mL (≈ 2.37 µM)
IC70 [8]: 4.6 µg/mL (≈ 4.13 µM)
IC90 [8]: 8.01 µg/mL (≈ 7.19 µM)
IC50 [9]: 2.64 µg/mL (≈ 2.37 µM)
IC70 [9]: 5.42 µg/mL (≈ 4.87 µM)
IC90 [9]: 11.1 µg/mL (≈ 10 µM)
IC50 [10]: 2.77 µg/mL (≈ 2.49 µM)
IC70 [10]: 4.73 µg/mL (≈ 4.25 µM)
IC90 [10]: 8.07 µg/mL (≈ 7.24 µM)
IC50 [11]: 1.58 µg/mL (≈ 1.42 µM)
IC70 [11]: 3.66 µg/mL (≈ 3.29 µM)
IC90 [11]: 8.46 µg/mL (≈ 7.59 µM)
IC50 [12]: 2.88 µg/mL (≈ 2.59 µM)
IC70 [12]: 4.94 µg/mL (≈ 4.43 µM)
IC90 [12]: 8.5 µg/mL (≈ 7.63 µM)
IC50 (NCI-H460): 4.31 µg/mL (≈ 3.87 µM)
IC70 (NCI-H460): 6.08 µg/mL (≈ 5.46 µM)
IC90 (NCI-H460): 8.57 µg/mL (≈ 7.69 µM)
IC50 [13]: 2.56 µg/mL (≈ 2.3 µM)
IC70 [13]: 4.9 µg/mL (≈ 4.4 µM)
IC90 [13]: 9.37 µg/mL (≈ 8.41 µM)
IC50 [14]: 0.55 µg/mL (≈ 0.494 µM)
IC70 [14]: 0.87 µg/mL (≈ 0.781 µM)
IC90 [14]: 8.58 µg/mL (≈ 7.7 µM)
IC50 [15]: 1.7 µg/mL (≈ 1.53 µM)
IC70 [15]: 3.61 µg/mL (≈ 3.24 µM)
IC90 [15]: 7.68 µg/mL (≈ 6.89 µM)
IC50 (MCF7): 1.46 µg/mL (≈ 1.31 µM)
IC70 (MCF7): 3.37 µg/mL (≈ 3.03 µM)
IC90 (MCF7): 7.78 µg/mL (≈ 6.98 µM)
IC50 (OVCAR-3): 3.66 µg/mL (≈ 3.29 µM)
IC70 (OVCAR-3): 5.72 µg/mL (≈ 5.13 µM)
IC90 (OVCAR-3): 8.94 µg/mL (≈ 8.02 µM)
IC50 [16]: 0.59 µg/mL (≈ 0.53 µM)
IC70 [16]: 2.02 µg/mL (≈ 1.81 µM)
IC90 [16]: 14.9 µg/mL (≈ 13.4 µM)
IC50 [17]: 3.81 µg/mL (≈ 3.42 µM)
IC70 [17]: 5.91 µg/mL (≈ 5.31 µM)
IC90 [17]: 9.16 µg/mL (≈ 8.22 µM)
IC50 [18]: 3.79 µg/mL (≈ 3.4 µM)
IC70 [18]: 5.95 µg/mL (≈ 5.34 µM)
IC90 [18]: 9.35 µg/mL (≈ 8.39 µM)
IC50 [19]: 2.28 µg/mL (≈ 2.05 µM)
IC70 [19]: 4.54 µg/mL (≈ 4.08 µM)
IC90 [19]: 9.02 µg/mL (≈ 8.1 µM)
IC50 (HCT-116): 3.87 µg/mL (≈ 3.47 µM)
IC70 (HCT-116): 5.71 µg/mL (≈ 5.13 µM)
IC90 (HCT-116): 8.4 µg/mL (≈ 7.54 µM)
IC50 [20]: 1.62 µg/mL (≈ 1.45 µM)
IC70 [20]: 3.64 µg/mL (≈ 3.27 µM)
IC90 [20]: 8.17 µg/mL (≈ 7.33 µM)
IC50 (HT-29): 2 µg/mL (≈ 1.8 µM)
IC70 (HT-29): 3.85 µg/mL (≈ 3.46 µM)
IC90 (HT-29): 7.44 µg/mL (≈ 6.68 µM)
IC50 (PANC-1): 4.23 µg/mL (≈ 3.8 µM)
IC70 (PANC-1): 6.31 µg/mL (≈ 5.66 µM)
IC90 (PANC-1): 9.41 µg/mL (≈ 8.45 µM)
IC50 [21]: 2.42 µg/mL (≈ 2.17 µM)
IC70 [21]: 4.38 µg/mL (≈ 3.93 µM)
IC90 [21]: 7.9 µg/mL (≈ 7.09 µM)
IC50 [22]: 4.19 µg/mL (≈ 3.76 µM)
IC70 [22]: 6.16 µg/mL (≈ 5.53 µM)
IC90 [22]: 9.08 µg/mL (≈ 8.15 µM)
IC50 (DU-145): 0.96 µg/mL (≈ 0.862 µM)
IC70 (DU-145): 2.59 µg/mL (≈ 2.32 µM)
IC90 (DU-145): 7.04 µg/mL (≈ 6.32 µM)
IC50 [23]: 1.29 µg/mL (≈ 1.16 µM)
IC70 [23]: 3.03 µg/mL (≈ 2.72 µM)
IC90 [23]: 7.11 µg/mL (≈ 6.38 µM)
IC50 [24]: 2.6 µg/mL (≈ 2.33 µM)
IC70 [24]: 4.56 µg/mL (≈ 4.09 µM)
IC90 [24]: 7.99 µg/mL (≈ 7.17 µM)
IC50 [25]: 6.08 µg/mL (≈ 5.46 µM)
IC70 [25]: 11.3 µg/mL (≈ 10.2 µM)
IC90 [25]: 21.1 µg/mL (≈ 18.9 µM)
IC50 (T-24): 0.79 µg/mL (≈ 0.709 µM)
IC70 (T-24): 2.19 µg/mL (≈ 1.97 µM)
IC90 (T-24): 6.24 µg/mL (≈ 5.6 µM)
